Assay results pooled from the literature.
Target: Cytochrome P450 2C8 (CYP2C8, Homo sapiens, UniProt P10632)
Effect on: enzyme activity
Action: inhibitor

| Structure (SMILES) | method | host | medium | time | pH | endpoint | result |
| --- | --- | --- | --- | --- | --- | --- | --- |
| Cc1ccc2nc(-c3ccccc3)c(CNc3ccc(F)cc3)n2c1 | – | – | – | – | – | IC50 | 1 µM |
| NS(=O)(=O)NCCNc1nonc1C(=NO)Nc1ccc(F)c(Br)c1 | – | – | – | – | – | IC50 | > 10 µM |
| C=CC(=O)Nc1cc(Nc2nccc(Nc3cc(Cl)c(F)cc3C(C)(C)O)n2)c(OC)cc1N1CC[C@@H](N(C)C)C1 | – | human | liver microsomes | – | – | IC50 | > 30 µM |
| C[C@@H](c1ccc2nccn2c1)n1nnc2ncc(-c3cnn(C)c3)nc21 | – | human | liver microsomes | – | pH 7.4 | IC50 | 16 µM |
| N#C[C@H](C[C@@H]1CCCNC1=O)NC(=O)[C@H](CC1CC1)NC(=O)c1cc2cccc(Cl)c2[nH]1 | – | human | liver microsomes | – | – | IC50 | 3.9 µM |
| COc1ccn2c(Nc3ccccc3F)c(-c3ccncn3)nc2c1 | – | – | – | – | – | IC50 | 1 µM |
| Ic1ccc(CSCn2ccnc2)cc1 | – | – | – | 30 min | pH 7.4 | IC50 | 0.566 µM |
| Cc1cc2c(F)c(Oc3ncnn4cc(OC[C@@H](C)O)c(C)c34)ccc2[nH]1 | fluorescence | – | – | 15 min | – | IC50 | 3.08 µM |
| CCc1cc(/C(C)=N/OCc2ccc(C3CCCCC3)c(C(F)(F)F)c2)ccc1CN1CC(C(=O)O)C1 | – | human | liver microsomes | 20 min | – | IC50 | > 1.1 µM |
| Cc1cc(C)c2c(c1)[C@@H](N(Cc1cc(C(F)(F)F)cc(C(F)(F)F)c1)c1nnn(C)n1)CCCN2C[C@H]1CC[C@H](C(=O)O)CC1 | – | human | liver microsomes | – | pH 7.4 | Ki | 1300 nM |
